In ChEMBL document CHEMBL3272196, “Synthesis and biological action of two glucocorticoid alkylating agents” (J Med Chem, 1977):
Each block holds one compound with its values, some of them ahead of it. Calls of active or inactive are those of the source. The calls are words filed in the database; no cut-off is given here.

Experiments:
[1] = target: T1, Glucocorticoid receptor (Mus musculus) (UniProt P06537); assay: (§1) Displacement of 1 x 10^-8 M of [1,2,3-3H]-triamcinolone acetonide from glucocorticoid receptor in soluble fraction of mouse L929 cells after 20 hrs; type: cell-based
T1 sequence (whole entry): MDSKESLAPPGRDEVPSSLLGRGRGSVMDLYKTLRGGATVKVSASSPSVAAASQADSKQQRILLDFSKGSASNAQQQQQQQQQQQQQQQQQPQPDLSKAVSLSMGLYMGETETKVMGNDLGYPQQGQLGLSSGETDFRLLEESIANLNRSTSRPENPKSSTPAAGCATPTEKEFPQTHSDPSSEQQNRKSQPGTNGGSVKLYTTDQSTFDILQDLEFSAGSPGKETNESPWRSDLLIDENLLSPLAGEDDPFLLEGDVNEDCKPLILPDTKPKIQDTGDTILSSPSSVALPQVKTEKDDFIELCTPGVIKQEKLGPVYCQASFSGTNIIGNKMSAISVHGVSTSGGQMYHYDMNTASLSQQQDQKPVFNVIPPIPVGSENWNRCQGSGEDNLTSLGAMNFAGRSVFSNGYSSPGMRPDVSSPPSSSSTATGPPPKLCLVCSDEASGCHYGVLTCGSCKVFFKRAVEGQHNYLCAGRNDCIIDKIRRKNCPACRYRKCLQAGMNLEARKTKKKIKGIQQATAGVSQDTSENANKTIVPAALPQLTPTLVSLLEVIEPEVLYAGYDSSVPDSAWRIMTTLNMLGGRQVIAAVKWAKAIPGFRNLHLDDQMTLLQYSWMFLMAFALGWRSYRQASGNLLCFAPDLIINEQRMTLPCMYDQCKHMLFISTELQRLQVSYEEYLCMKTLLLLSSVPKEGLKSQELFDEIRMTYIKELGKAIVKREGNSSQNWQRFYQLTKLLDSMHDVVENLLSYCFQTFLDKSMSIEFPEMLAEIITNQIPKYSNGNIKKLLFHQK

Estrogen receptor = target: T2, Estrogen receptor (Rattus norvegicus, UniProt P06211); assay: Displacement of radiolabeled estradiol from estradiol receptor in rat uterine cytosol; set-up: species or system Uterus
T2 sequence (P06211 whole entry): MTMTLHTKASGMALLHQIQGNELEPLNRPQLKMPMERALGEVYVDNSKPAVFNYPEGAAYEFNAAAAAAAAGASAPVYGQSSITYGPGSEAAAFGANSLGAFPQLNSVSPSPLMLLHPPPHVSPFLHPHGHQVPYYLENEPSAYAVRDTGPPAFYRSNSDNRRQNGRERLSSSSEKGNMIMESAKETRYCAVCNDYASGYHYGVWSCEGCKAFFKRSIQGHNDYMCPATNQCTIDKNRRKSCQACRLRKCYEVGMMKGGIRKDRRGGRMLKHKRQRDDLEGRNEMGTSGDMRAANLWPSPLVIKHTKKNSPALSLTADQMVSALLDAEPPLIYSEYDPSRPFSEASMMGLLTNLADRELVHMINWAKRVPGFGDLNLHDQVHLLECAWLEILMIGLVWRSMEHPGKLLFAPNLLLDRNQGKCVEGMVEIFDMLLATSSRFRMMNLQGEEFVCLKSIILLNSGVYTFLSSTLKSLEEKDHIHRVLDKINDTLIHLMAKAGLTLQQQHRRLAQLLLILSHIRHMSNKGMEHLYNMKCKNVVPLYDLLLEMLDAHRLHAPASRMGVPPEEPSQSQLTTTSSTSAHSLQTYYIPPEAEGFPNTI

[2] = Alkylating activity of the compound assessed as alkylation of 4-(p-nitrobenzyl)pyridine after 20 mins by colorimetric analysis; type: physicochemical
How it was run: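 Test agent at 10⁻⁴ M in 1% Me₂SO in water; 3 mL aliquots heated 20 min in boiling water bath with 4-(p-nitrobenzyl)pyridine in acetate buffer pH 4.0. Purple adduct developed with 5.0 N NaOH, extracted into ethyl acetate, A540 read exactly 6 min after base. Value read off mechlorethamine standard curve, expressed relative to mechlorethamine.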

L929 [3] = assay: Growth inhibition of mouse L929 cells after 6 days; type: functional, cell-based
How it was run: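 L929 mouse fibroblasts in monolayer in Joklik medium, steroids added in DMSO (0.1% of medium volume) early in growth. Cells harvested and counted 6 days later. Mean of three replicate cultures, expressed as percent of vehicle-control growth.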

L929 [4] = assay: Growth inhibition of mouse L929 cells at 3 x 10^-7 M preincubated for 48 hrs followed by compound washout; type: functional, cell-based
How it was run: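 L929 monolayers (15 mL) dosed day 1, 18 h after seeding, at 3×10⁻⁷ M final, vehicle DMSO. Day 3 medium changed, half switched to steroid-free medium. Medium renewed every other day, cells per bottle counted. Mean and standard error of three replicate cultures.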

[5] = Alkylating activity of the compound assessed as alkylation of 4-(p-nitrobenzyl)pyridine at 10^-4 M after 20 mins by colorimetric analysis relative to mechlorethamine; type: physicochemical; details: 100 µM
Glucocorticoid receptor [6] = target: T3, Glucocorticoid receptor (Mus musculus, UniProt P06537); assay: Displacement of 2 x 10^-8 M of [1,2,3-3H]-triamcinolone acetonide from glucocorticoid receptor in soluble fraction of mouse L929 cells after 20 hrs; type: cell-based; details: read-out: Kd(app)
T3 sequence (P06537 whole entry): T1 sequence (whole entry)

[7] = Alkylating activity of the compound assessed as alkylation of 4-(p-nitrobenzyl)pyridine at 10^-4 M after 20 mins by colorimetric analysis; type: physicochemical; details: 100 µM
Glucocorticoid receptor [8] = target: T3, Glucocorticoid receptor; assay: as §1; type: cell-based
[9] = target: T1, Glucocorticoid receptor (Mus musculus); assay: Displacement of [1,2,3-3H]-triamcinolone acetonide from glucocorticoid receptor in soluble fraction of mouse L929 cells at 10^-6 M preincubated for 4 hrs followed by [3H]-triamcinolone acetonide addition measured after 18 hrs by double reciprocal plot analysis; type: cell-based
How it was run: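 L929 100 000g supernatant preincubated 4 h on ice with vehicle, 10⁻⁶ M agent or 10⁻⁷ M cortisol. Varied [3H]triamcinolone acetonide then added, incubation continued 18 h. Bound counted after Sephadex G-25 separation; nonspecific (3×10⁻⁵ M dexamethasone) subtracted. Specific binding plotted against free ligand and in double-reciprocal form.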

SMILES: C[C@]12CC[C@@H]3c4ccc(OC(=O)Cc5ccc(N(CCCl)CCCl)cc5)cc4CC[C@H]3[C@@H]1CC[C@@H]2OC(=O)Cc1ccc(N(CCCl)CCCl)cc1 [ESTRADIOL MUSTARD]
Kd (Estrogen receptor): 3000 nM

SMILES: CC1(C)O[C@@H]2C[C@H]3[C@@H]4CCC5=CC(=O)C=C[C@]5(C)[C@@]4(F)[C@@H](O)C[C@]3(C)[C@]2(C(=O)COC(=O)N(CCCl)CCCl)O1
growth inhibition (GI) (L929 [4]): inactive
Activity [5]: 20%
Kd (Glucocorticoid receptor [6]): 7.5 nM
growth inhibition (GI) (L929 [3]): Active
Activity [7]: Active

SMILES: C[C@]1(c2ccccc2)O[C@@H]2C[C@H]3[C@@H]4CCC5=CC(=O)C=C[C@]5(C)[C@@]4(F)[C@@H](O)C[C@]3(C)[C@]2(C(=O)CO)O1
inhibition [1]: Active

SMILES: CC1(C)O[C@@H]2C[C@H]3[C@@H]4CCC5=CC(=O)C=C[C@]5(C)[C@@]4(F)[C@@H](O)C[C@]3(C)[C@]2(C(=O)CO)O1 [TRIAMCINOLONE ACETONIDE]
Activity [2]: Not Active
growth inhibition (GI) (L929 [4]): inactive
growth inhibition (GI) (L929 [3]): Active

SMILES: C[C@]12CCC(=O)C=C1CC[C@@H]1[C@@H]2[C@@H](O)C[C@@]2(C)[C@H]1CC[C@]2(O)C(=O)COC(=O)CCC(=O)O [HYDROCORTISONE HEMISUCCINATE ANHYDROUS]
Kd (Glucocorticoid receptor [8]): 190 nM

SMILES: C[C@]12CCC(=O)C=C1CC[C@@H]1[C@@H]2[C@@H](O)C[C@@]2(C)[C@H]1CC[C@]2(O)C(=O)COC(=O)N(CCCl)CCCl
Activity [5]: 20%
Kd (Glucocorticoid receptor [6]): 430 nM
growth inhibition (GI) (L929 [3]): Active
Activity [7]: Active
inhibition [9]: inactive

The next lines start with results.

inhibition [1]: inactive
SMILES: C[C@]12CCC(=O)C=C1CC[C@@H]1[C@@H]2[C@@H](O)C[C@@]2(C)[C@H]1CC[C@]2(O)C(=O)COP(=O)(O)O

Activity [2]: Not Active
SMILES: C[C@]12CCC(=O)C=C1CC[C@@H]1[C@@H]2[C@@H](O)C[C@@]2(C)[C@H]1CC[C@]2(O)C(=O)CO [HYDROCORTISONE]
growth inhibition (GI) (L929 [3]): Active
